Measurements taken from ChEMBL document CHEMBL4828746, “Design, synthesis and evaluation of heteroaryldihydropyrimidine analogues bearing spiro ring as hepatitis B virus capsid protein inhibitors” (Eur J Med Chem, 2021).

How the values were obtained:
[1] = biological target: Core antigen (Hepatitis B virus) (UniProt Q03732); test: Inhibition of capsid protein in HBV infected in human HepDES19 cells assessed as inhibition of viral replication by measuring plus polarity DNA level at 20 uM incubated for 3 days by strand preferential qPCR analysis relative to control; format: cell-based; set-up: scale not given: the % may be the effect or the level left; conditions: time 3.0 day
Core antigen (Hepatitis B virus), sequence (Q03732 as listed by the source): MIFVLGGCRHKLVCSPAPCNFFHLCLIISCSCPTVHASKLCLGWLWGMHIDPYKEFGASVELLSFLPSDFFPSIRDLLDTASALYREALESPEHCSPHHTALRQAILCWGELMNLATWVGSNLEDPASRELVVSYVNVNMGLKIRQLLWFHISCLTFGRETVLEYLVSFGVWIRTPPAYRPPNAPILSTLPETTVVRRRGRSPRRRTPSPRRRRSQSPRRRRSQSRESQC
Summary of the method: (§1)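 HepDES19 cells (HepG2 line carrying a tetracycline-repressible HBV genotype D genome) seeded at 4 x 10^4/well without tetracycline. Lysates treated with micrococcal nuclease, then protease. Plus- or minus-strand DNA quantified by strand-preferential qPCR as % of DMSO control. Each compound screened at two concentrations only: 20 and 5 μM, or 10 and 3 μM.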

[2] = biological target: Core antigen (Hepatitis B virus) (UniProt Q03732); test: Inhibition of capsid protein in HBV infected in human HepDES19 cells assessed as inhibition of viral replication by measuring minus polarity DNA level at 20 uM incubated for 3 days by strand preferential qPCR analysis relative to control; format: cell-based; set-up: scale not given: the % may be the effect or the level left; conditions: time 3.0 day
Summary of the method: as §1, with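 “tetracycline. Compound added 48 h after induction in 1% DMSO, then 3 days at 37°C, 5% CO2.” for “tetracycline.”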

[3] = biological target: Core antigen (Hepatitis B virus) (UniProt Q03732); test: Inhibition of capsid protein in HBV infected in human HepDES19 cells assessed as inhibition of viral replication by measuring minus polarity DNA level at 3 uM incubated for 3 days by strand preferential qPCR analysis relative to control; set-up: scale not given: the % may be the effect or the level left; conditions: time 3.0 day
[4] = biological target: Core antigen (Hepatitis B virus) (UniProt Q03732); test: Inhibition of capsid protein in HBV infected in human HepDES19 cells assessed as inhibition of viral replication by measuring minus polarity DNA level at 5 uM incubated for 3 days by strand preferential qPCR analysis relative to control; format: cell-based; set-up: scale not given: the % may be the effect or the level left; conditions: time 3.0 day; summary of the method: as §1
[5] = biological target: Core antigen (Hepatitis B virus) (UniProt Q03732); test: Inhibition of capsid protein in HBV infected in human HepDES19 cells assessed as inhibition of viral replication by measuring plus polarity DNA level at 3 uM incubated for 3 days by strand preferential qPCR analysis relative to control; set-up: scale not given: the % may be the effect or the level left; conditions: time 3.0 day
[6] = biological target: Core antigen (Hepatitis B virus) (UniProt Q03732); test: Inhibition of capsid protein in HBV infected in human HepDES19 cells assessed as inhibition of viral replication by measuring minus polarity DNA level at 10 uM incubated for 3 days by strand preferential qPCR analysis relative to control; format: cell-based; set-up: scale not given: the % may be the effect or the level left; conditions: time 3.0 day
Summary of the method: as §1, with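 “tetracycline. Compound added 48 h after induction in 1% DMSO, then 3 days at 37°C, 5% CO2.” for “tetracycline.”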

[7] = biological target: Core antigen (Hepatitis B virus) (UniProt Q03732); test: Inhibition of capsid protein in HBV infected in human HepDES19 cells assessed as inhibition of viral replication by measuring minus polarity DNA level at 3 uM incubated for 3 days by strand preferential qPCR analysis relative to control; format: cell-based; set-up: scale not given: the % may be the effect or the level left; conditions: time 3.0 day
Summary of the method: as §1, with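 “tetracycline. Compound added 48 h after induction in 1% DMSO, then 3 days at 37°C, 5% CO2.” for “tetracycline.”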

[8] = biological target: Core antigen (Hepatitis B virus) (UniProt Q03732); test: Inhibition of capsid protein in HBV infected in human HepDES19 cells assessed as inhibition of viral replication by measuring plus polarity DNA level at 10 uM incubated for 3 days by strand preferential qPCR analysis relative to control; format: cell-based; set-up: scale not given: the % may be the effect or the level left; conditions: time 3.0 day
Summary of the method: as §1, with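 “tetracycline. Compound added 48 h after induction in 1% DMSO, then 3 days at 37°C, 5% CO2.” for “tetracycline.”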

[9] = biological target: Core antigen (Hepatitis B virus) (UniProt Q03732); test: Inhibition of capsid protein in HBV infected in human HepDES19 cells assessed as inhibition of viral replication by measuring plus polarity DNA level at 3 uM incubated for 3 days by strand preferential qPCR analysis relative to control; format: cell-based; set-up: scale not given: the % may be the effect or the level left; conditions: time 3.0 day
Summary of the method: as §1, with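 “tetracycline. Compound added 48 h after induction in 1% DMSO, then 3 days at 37°C, 5% CO2.” for “tetracycline.”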

Hepatitis B virus [10] = test: Antiviral activity against HBV infected in human HepG2.2.15 cells assessed as inhibition of viral replication incubated for 8 days by southern blotting analysis; format: functional, organism-based; conditions: HepG2.2.15, 192 h
Hepatitis B virus [11] = test: Antiviral activity against HBV infected in human HepG2.2.15 cells assessed as inhibition of viral replication in presence of 50% human serum albumin; format: functional

Row | SMILES | Activity [1] [%] | Activity [2] [%] | Activity [3] [%] | Activity [4] [%] | Activity [5] [%] | other results
1 | CCOC(=O)C1=C(CN2CCC3(CCN(C(=O)OC(C)(C)C)CC3)C2)NC(c2nccs2)=NC1c1ccc(F)cc1Br (stereo unspecified) | 102 | 87 | 80.1 |  |  | 
2 | CCOC(=O)C1=C(CN2CCC3(CCN(C(=O)OC(C)(C)C)C3)C2=O)NC(c2nccs2)=NC1c1ccc(F)cc1Br (stereo unspecified) | 0.8 | 0.8 |  | 2.9 | 3.3 | 
3 | CCOC(=O)C1=C(CN2CC3(CNC3)CC2=O)NC(c2nccs2)=NC1c1ccc(F)cc1Br (stereo unspecified) | 108 | 85.3 |  |  |  | 
4 | CCOC(=O)C1=C(CN2CC3(CNC3)C2)NC(c2nccs2)=NC1c1ccc(F)cc1Br (stereo unspecified) | 87.4 | 94.8 | 85.9 |  |  | 
5 | CCOC(=O)C1=C(CN2CCC3(CC(=O)N(Cc4ccccc4)C3=O)C2)NC(c2nccs2)=NC1c1ccc(F)cc1Br (stereo unspecified) | 2 | 2.2 |  | 2.8 | 3 | 
6 | CCOC(=O)C1=C(CN2CCC3(CC2)CNC(=O)C3)NC(c2nccs2)=NC1c1ccc(F)cc1Br (stereo unspecified) | 2.4 | 2.7 |  | 4 | 3.4 | 
7 | CCOC(=O)C1=C(CN2CCC3(CCNC3)C2=O)NC(c2nccs2)=NC1c1ccc(F)cc1Br (stereo unspecified) | 109 | 81.4 |  |  |  | 
8 | CCOC(=O)C1=C(CN2CCC3(CC2)CNC3=O)NC(c2nccs2)=NC1c1ccc(F)cc1Br (stereo unspecified) | 2.4 | 2.5 |  | 3.4 | 2.7 | 
9 | CCOC(=O)C1=C(CN2CCC3(CC2)CN(C(=O)OC(C)(C)C)C3)NC(c2nccs2)=NC1c1ccc(F)cc1Br (stereo unspecified) |  |  |  |  |  | Activity [6]: 60.2%; Activity [7]: 83.7%; Activity [8]: 60.9%; Activity [9]: 87.7%
10 | CCOC(=O)C1=C(CN2CCC3(CNC(=O)C3)C2)NC(c2nccs2)=NC1c1ccc(F)cc1Br (stereo unspecified) | 3 | 2.5 |  | 2.3 | 2.8 | 
11 | CCOC(=O)C1=C(CN2CCC3(CC2)CC(NC(=O)OC(C)(C)C)C3)NC(c2nccs2)=NC1c1ccc(F)cc1Br (stereo unspecified) | 111 | 117 | 97.2 |  |  | 
12 | Nc1ccn([C@@H]2CS[C@H](CO)O2)c(=O)n1 [LAMIVUDINE] | 4 | 11.8 | 79.1 |  | 23.9 | EC50 (Hepatitis B virus [10]): 325 nM
13 | CCOC(=O)C1=C(CN2CCC3(CC2)OCCO3)NC(c2nccs2)=NC1c1ccc(F)cc1Br (stereo unspecified) | 3.4 | 3.4 |  | 3.1 | 3.8 | 
14 | CCOC(=O)C1=C(CN2CC3(C2)CN(C(=O)OC(C)(C)C)C3)NC(c2nccs2)=NC1c1ccc(F)cc1Br (stereo unspecified) | 105 | 96.5 | 85.7 |  |  | 
15 | CCOC(=O)C1=C(CN2CCC3(CC2)CNC3)NC(c2nccs2)=NC1c1ccc(F)cc1Br (stereo unspecified) | 113 | 93.4 | 70.8 |  |  | 
16 | CCOC(=O)C1=C(CN2CC3(CCNC3)CC2=O)NC(c2nccs2)=NC1c1ccc(F)cc1Br (stereo unspecified) | 120 | 68.9 |  |  |  | 
17 | CCOC(=O)C1=C(CN2CCC3(CC2)CC(=O)NC3=O)NC(c2nccs2)=NC1c1ccc(F)cc1Br (stereo unspecified) | 22.4 | 34.8 |  | 21.1 | 18.9 | 
18 | CCOC(=O)C1=C(CN2CC3(CC2=O)CN(C(=O)OC(C)(C)C)C3)NC(c2nccs2)=NC1c1ccc(F)cc1Br (stereo unspecified) | 3.5 | 1.8 |  | 2.5 | 2.4 | 
19 | CCOC(=O)C1=C(CN2CCC3(C2)CN(C(=O)OC(C)(C)C)C3)NC(c2nccs2)=NC1c1ccc(F)cc1Br (stereo unspecified) | 54.7 | 56.5 | 85.3 |  |  | 
20 | CCOC(=O)C1=C(CN2CCOCC2)NC(c2nccs2)=N[C@H]1c1ccc(F)cc1Br |  | 22.6 |  |  |  | EC50 (Hepatitis B virus [10]): 12 nM; EC90 (Hepatitis B virus [11]): 0.0557 µg/mL
21 | CCOC(=O)C1=C(CN2CCC3(CCNC3)CC2)NC(c2nccs2)=NC1c1ccc(F)cc1Br (stereo unspecified) | 105 | 99.6 | 72.5 |  |  | 
22 | CCOC(=O)C1=C(CN2CCC3(CCN(C(=O)OC(C)(C)C)C3)C2)NC(c2nccs2)=NC1c1ccc(F)cc1Br (stereo unspecified) | 16.8 | 28.8 | 67.1 |  |  | 
23 | CCOC(=O)C1=C(CN2CCC3(CCNCC3)C2)NC(c2nccs2)=NC1c1ccc(F)cc1Br (stereo unspecified) | 88.4 | 86.4 | 69.9 |  |  | 
24 | CCOC(=O)C1=C(CN2CCC3(CCNCC3)CC2)NC(c2nccs2)=NC1c1ccc(F)cc1Br (stereo unspecified) | 106 | 97.7 | 67.1 |  |  | 
25 | CCOC(=O)C1=C(CN2CCC3(CNC3)C2)NC(c2nccs2)=NC1c1ccc(F)cc1Br (stereo unspecified) | 82.2 | 88.8 | 84.5 |  |  | 
26 | CCOC(=O)C1=C(CN2CCC3(CC2)CC(N)C3)NC(c2nccs2)=NC1c1ccc(F)cc1Br (stereo unspecified) | 114 | 105 | 69.9 |  |  | 
27 | CCOC(=O)C1=C(CN2CC3(CCN(C(=O)OC(C)(C)C)C3)CC2=O)NC(c2nccs2)=NC1c1ccc(F)cc1Br (stereo unspecified) | 1.8 | 1.3 |  | 2.9 | 2.7 | 
28 | CCOC(=O)C1=C(CN2CCC3(CC2)CCN(C(=O)OC(C)(C)C)C3)NC(c2nccs2)=NC1c1ccc(F)cc1Br (stereo unspecified) |  |  |  |  |  | Activity [6]: 76.1%; Activity [7]: 85%; Activity [8]: 92.5%; Activity [9]: 85.3%
29 | CCOC(=O)C1=C(CN2CCC3(CC2)CCN(C(=O)OC(C)(C)C)CC3)NC(c2nccs2)=NC1c1ccc(F)cc1Br (stereo unspecified) |  |  |  |  |  | Activity [6]: 110%; Activity [7]: 74.5%; Activity [8]: 91.1%; Activity [9]: 93%
30 | CCOC(=O)C1=C(CN2CCC3(CCNC3=O)CC2)NC(c2nccs2)=NC1c1ccc(F)cc1Br (stereo unspecified) | 18.3 | 37.8 |  | 44.1 |  | 
